Screening data: PubChem, several laboratories
Shown are actives, neighbours in structure and some others; about 2.5% of the full set was active somewhere.
MC4R antagonist: MC4R antagonists of cAMP signaling, primary screen, cell-based, TR-FRET, antagonist arm of biased-ligand search; AID 540295, 2011; 360,000 tested, 0.48% active; MC4R-expressing cells, MTII-stimulated cAMP, LANCE TR-FRET; inhibition, % at 6.5 µM; Melanocortin receptor 4 (Homo sapiens), P32245;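 active means inhibition above its plate's cutoff, the mean of tested wells on that plate plus 3 SD, cut at about 29% in these data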
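Material: human MC4R-expressing U2OS cells. Probe or stimulus: Melanotan II challenge. Dosing: 6.5 µM single dose. Times: 30-min compound, 1-h challenge, 1-h detection, room temperature. Technique: TR-FRET with Eu-cAMP and labeled anti-cAMP, 671 nm. Replication: singlicate.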
MC4R ag barr: MC4R agonists recruiting beta-arrestin, primary screen, cell-based, luminescence, agonist arm of biased-ligand search; Melanocortin receptor 4 (Homo sapiens), P32245; U2OS MC4R beta-arrestin complementation; percent of melanotan II response, DMSO zero; activation, % at 8.9 µM; 360,000 tested, 0.98% active; AID 540308, 2011;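 active means activation above a per-plate cutoff, the mean activation of sample wells on that plate plus 3 SD, cut at about 8% in these data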
sPLA2-III inh: human group III sPLA2 inhibitors, primary screen, biochemical, QFRET, BODIPY PC-A2 liposome substrate; QFRET BODIPY PC-A2 liposome hydrolysis, fluorescence; inhibition, % at 12.2 µM; 370,000 tested, 0.56% active;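 active means inhibition above mean plus 3 SD of compounds lying within the high and low control bounds, cut at about 19% in these data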
A1 inh: caspase 3/7 activation in MEF A1-2A-BIM cells, primary screen, A1 inhibitor project, cell-based, luminescence, HTS | Caspase-Glo 3/7 luminescence, 3 h; percent of clofoctol response, vehicle zero | caspase activation, % (test concentration not listed) | 330,000 tested, 0.066% active;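 active means over half of replicate activation scores above 10%, or exactly half above 10 with the replicate mean above 10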
NTR1 ag: agonists of human NTR1, primary screen, imaging, U2OS cells, beta-arrestin-GFP, high content; Neurotensin receptor type 1 (Homo sapiens), P30989; NTR1-U2OS beta-arrestin-GFP spot imaging, agonist mode; activation, % at 20 µM; 330,000 tested, 0.17% active; AID 493036, 2011;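 active means activation at or above 40% of the spot to cytoplasm intensity ratio, with at least 20 cells analyzed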
Target sequence (P30989 whole entry, looked up): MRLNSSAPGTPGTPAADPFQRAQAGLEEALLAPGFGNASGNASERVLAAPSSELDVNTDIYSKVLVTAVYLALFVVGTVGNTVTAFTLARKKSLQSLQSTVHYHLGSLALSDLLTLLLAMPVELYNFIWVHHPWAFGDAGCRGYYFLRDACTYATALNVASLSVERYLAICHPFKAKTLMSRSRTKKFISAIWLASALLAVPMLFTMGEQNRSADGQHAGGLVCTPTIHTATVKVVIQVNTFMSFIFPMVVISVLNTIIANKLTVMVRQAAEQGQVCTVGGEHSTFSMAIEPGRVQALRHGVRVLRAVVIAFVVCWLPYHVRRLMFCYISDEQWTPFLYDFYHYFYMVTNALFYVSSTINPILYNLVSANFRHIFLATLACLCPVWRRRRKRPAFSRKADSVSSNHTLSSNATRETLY
Exocytosis inh: LAMP-1 surface exposure blockers, TALL-104 cells – cell-based, flow cytometry, MLPCN library, primary screen | TALL-104 LAMP-1 surface exposure; cells stimulated with thapsigargin and PMA | inhibition, % at 10 µM | 360,000 tested, 0.66% active | AID 651702, 2012;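 active means inhibition above about 55%, limit read from the data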
MC4R barr ag: MC4R beta-arrestin agonists, retest, confirmation, cell-based, luminescence, U2OS | U2OS MC4R beta-arrestin recruitment; scaled DMSO 0%, Melanotan II 100% | AID 602192, 2012 | 2,400 tested, 31% active | activation, % at 8.9 µM | shares compounds with MC4R ag barr;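 active means mean activation across replicates above the hit cutoff set in the earlier primary screen, cut at about 8% in these data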
MOR-DOR barr ag: agonists of MOR-DOR heterodimerization, counter-screen for MC4R biased agonist project, cell-based, luminescence. shares compounds with MC4R ag barr. activation, % at 9.2 µM. 2,400 tested, 5.8% active. U2OS PathHunter beta-arrestin, beta-gal luminescence; percent of deltorphin B response, DMSO zero. AID 602194, 2012;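 active means mean activation across replicates exceeds the hit threshold derived in the earlier primary screen, cut at about 18% in these data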
Granule exo CP1: inhibitors of lytic granule exocytosis, confirmation, TALL-104 cells, flow cytometry, Cherry Pick01 | shares compounds with Exocytosis inh | LAMP-1 externalization; stimulated with PMA plus thapsigargin | inhibition, % at 10 µM | 1,500 tested, 11% active | AID 651954, 2012; in the data active means inhibition above about 60%
hGIII sPLA2 conf: human group III sPLA2 inhibitors, confirmation, biochemical, QFRET, triplicate | shares compounds with sPLA2-III inh | recombinant hGIII-sPLA2, BODIPY PC-A2 QFRET fluorescence | inhibition, % at 12.2 µM | 2,000 tested, 34% active | AID 743280, 2014;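 active means mean inhibition across triplicates above the hit cutoff set in the earlier primary screen, cut at about 19% in these data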
BODIPY interf: 535nm fluorescence optical interference, confirmation, artefact control for HGIII-sPLA2 inhibitor project, biochemical, QFRET; shares compounds with sPLA2-III inh; BODIPY FL product fluorescence interference; inhibition, % at 12.2 µM; 2,000 tested, 8.5% active;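 active means average inhibition above the solvent-only control mean plus 3 SD, cut at about 6% in these data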
Hits are given with their value; . = inactive; / = no result given.

SMILES	MC4R antagonist	MC4R ag barr	sPLA2-III inh	A1 inh	NTR1 ag	Exocytosis inh	Granule exo CP1	others
O=C(COc1ccccc1)Nc1nc2ccccc2[nH]1	.	.	.	.	.	.	/
COc1ccc(CN2CCC(N(CCc3ccccc3)Cc3ccccc3)CC2)c(OC)c1	.	.	.	.	.	60	.
CCNc1ccc(Br)cc(C(=O)/C=C/c2ccc(Cl)cc2)c1=O	.	.	/	.	.	.	/
Cc1ccc(CNC(=O)O[C@H]2CC[C@@]34CCCN3C(=O)CCC[C@H]4[C@H]2C)o1	/	/	.	/	/	/	/
CCCCNC(=O)c1cc2c(=O)n(CC)c3ccccc3c2s1	.	.	.	.	.	59.9	.
Cn1c(SCC2CCC2)nnc1-c1ccco1	/	/	.	/	/	/	/
CN(C)CCCNc1ncnc2oc(-c3ccccc3)c(-c3ccccc3)c12	.	.	.	.	.	58.9	.
CC(C)(C)c1cc(CP(=O)(c2ccccc2)c2ccccc2)cc(C(C)(C)C)c1O	.	.	.	.	.	57.2	.
O=C(c1ccc(N2CCOCC2)c([N+](=O)[O-])c1)N1CCCCC1	.	.	.	.	.	.	/
CC1CCN(c2nc(-c3ccccc3O)nc3ccccc23)CC1	.	.	.	.	.	59.0	.
CN(C)c1ccc(/C=N\Nc2nc(-c3ccccc3)cc(=O)[nH]2)cc1	.	27	20	.	.	.	/	MC4R barr ag=.;MOR-DOR barr ag=.;hGIII sPLA2 conf=.;BODIPY interf=.
O=C1C(=O)c2ccc(-c3ccccc3)cc2-c2ccccc21	.	.	.	.	.	74.4	.
Cc1ccc(Cc2c(-c3ccco3)nc3c4ccccc4ccn23)cc1	/	/	.	/	/	58.1	.
Cc1n[nH]c(=S)n1/N=C/c1ccccc1OCc1ccc(Cl)cc1Cl	.	19	20	.	.	.	/	MC4R barr ag=16;MOR-DOR barr ag=.;hGIII sPLA2 conf=.;BODIPY interf=.
CCOc1ccc(C2CC(c3ccc(CC)cc3)Nc3nc(N)nn32)cc1 (stereo unspecified)	.	10	22	.	.	.	/	MC4R barr ag=.;MOR-DOR barr ag=.;hGIII sPLA2 conf=.;BODIPY interf=.
O=C(N[C@@H](Cc1ccccc1)C(=O)O)c1cccs1	.	.	.	.	.	.	/
FC(F)(F)c1ccnc(NCc2ccc(Cl)cc2)n1	.	.	.	.	.	.	/
c1ccc(CSc2ccc(-c3ccc4c(c3)OCO4)nn2)cc1	.	29	23	.	.	.	/	MC4R barr ag=.;MOR-DOR barr ag=.;hGIII sPLA2 conf=.;BODIPY interf=.
